Source: ChEMBL document CHEMBL3580589, “Discovery of Quinazoline-Based Fluorescent Probes to α1-Adrenergic Receptors” (ACS Med Chem Lett, 2015)
Calls of active or inactive are those of the source. No cut-off for these calls is given here.

How the values were obtained:
[1] = Cytotoxicity against HEK293A cells transfected with alpha-1D adrenergic receptor assessed as cell viability by sulforhodamine B assay; type: cell-based; conditions: Homo sapiens, HEK293-A
Procedure, shortened: (§1)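 Standard sulforhodamine B colorimetric assay in HEK293A cells stably transfected with α1A-AR or α1D-AR.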

[2] = Cytotoxicity against HEK293A cells transfected with alpha-1A adrenergic receptor assessed as cell viability by sulforhodamine B assay; type: cell-based; conditions: Homo sapiens, HEK293-A; procedure, shortened: as §1
[3] = biological target: T1, Alpha-1B adrenergic receptor (Homo sapiens, UniProt P35368); assay: Displacement of [3H]-Prazosin from human alpha-1B adrenergic receptor transfected in CHO cell membranes after 2 hrs by microplate scintillation counting analysis
T1 sequence (P35368 whole entry): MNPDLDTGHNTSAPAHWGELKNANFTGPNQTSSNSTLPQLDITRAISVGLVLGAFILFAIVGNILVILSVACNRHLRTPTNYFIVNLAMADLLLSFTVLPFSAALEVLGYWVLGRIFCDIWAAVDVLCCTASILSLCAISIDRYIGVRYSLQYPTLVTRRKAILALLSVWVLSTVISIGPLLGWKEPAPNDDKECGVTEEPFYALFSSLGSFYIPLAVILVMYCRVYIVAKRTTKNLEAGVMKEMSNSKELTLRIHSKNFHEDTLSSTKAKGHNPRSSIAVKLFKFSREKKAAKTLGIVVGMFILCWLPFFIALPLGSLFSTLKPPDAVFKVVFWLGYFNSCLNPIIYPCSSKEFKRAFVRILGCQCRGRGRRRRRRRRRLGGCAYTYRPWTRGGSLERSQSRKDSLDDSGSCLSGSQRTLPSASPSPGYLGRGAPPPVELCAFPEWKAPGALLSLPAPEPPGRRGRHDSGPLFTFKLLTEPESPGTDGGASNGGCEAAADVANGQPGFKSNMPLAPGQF
Procedure, shortened: (§2)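 Radioligand competition binding used [3H]prazosin on membranes from CHO cells transfected with human cloned α1A-, α1B- or α1D-adrenoceptors.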

[4] = biological target: T2, Alpha-1D adrenergic receptor (Homo sapiens) (UniProt P25100); assay: Binding affinity to alpha-1D adrenergic receptor (unknown origin) transfected in HEK293A cells at 15 nM measured 5 mins post wash out by DiD dye-based confocal microscopic analysis in presence of alpha1 adrenergic receptor antagonist tamsulosin; type: cell-based; conditions: HEK293-A
T2 sequence (whole entry): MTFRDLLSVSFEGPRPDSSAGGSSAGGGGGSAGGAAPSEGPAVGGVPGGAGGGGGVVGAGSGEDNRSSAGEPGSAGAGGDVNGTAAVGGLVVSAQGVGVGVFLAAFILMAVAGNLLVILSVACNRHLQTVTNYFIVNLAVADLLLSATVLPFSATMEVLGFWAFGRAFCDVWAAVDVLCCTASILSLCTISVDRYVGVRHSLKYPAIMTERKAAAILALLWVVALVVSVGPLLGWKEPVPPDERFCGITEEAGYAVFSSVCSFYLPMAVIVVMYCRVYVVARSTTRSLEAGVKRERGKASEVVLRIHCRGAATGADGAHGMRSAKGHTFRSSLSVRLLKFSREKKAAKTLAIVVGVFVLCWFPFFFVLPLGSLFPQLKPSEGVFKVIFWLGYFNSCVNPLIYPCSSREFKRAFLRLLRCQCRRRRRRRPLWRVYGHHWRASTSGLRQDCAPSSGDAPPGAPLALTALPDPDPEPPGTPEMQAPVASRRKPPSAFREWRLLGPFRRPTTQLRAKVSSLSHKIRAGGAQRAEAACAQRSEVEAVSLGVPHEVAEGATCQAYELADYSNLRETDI
Procedure, shortened: (§3)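 α1A-AR- or α1D-AR-transfected HEK293A cells were incubated with the probe at 15 nM, DiD and tamsulosin at 300 nM as competitor for 5 min at 37 °C. Cells were washed immediately and imaged by confocal microscopy at identical exposure.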

[5] = biological target: T2, Alpha-1D adrenergic receptor (Homo sapiens); assay: Binding affinity to alpha-1D adrenergic receptor (unknown origin) transfected in HEK293A cells at 15 nM measured 5 mins post wash out by DiD dye-based confocal microscopic analysis; type: cell-based; conditions: HEK293-A
Procedure, shortened: (§4)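 HEK293A cells stably transfected with α1A-AR or α1D-AR, or untransfected HEK293A cells, were incubated with the probe at 15 nM plus the membrane dye DiD for 5 min at 37 °C. Cells were washed immediately and imaged by confocal fluorescence microscopy at identical exposure times.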

[6] = biological target: T3, Alpha-1A adrenergic receptor (Homo sapiens, UniProt P35348); assay: Displacement of [3H]-Prazosin from human alpha-1A adrenergic receptor transfected in CHO cell membranes after 2 hrs by microplate scintillation counting analysis; procedure, shortened: as §2
T3 sequence (P35348 whole entry): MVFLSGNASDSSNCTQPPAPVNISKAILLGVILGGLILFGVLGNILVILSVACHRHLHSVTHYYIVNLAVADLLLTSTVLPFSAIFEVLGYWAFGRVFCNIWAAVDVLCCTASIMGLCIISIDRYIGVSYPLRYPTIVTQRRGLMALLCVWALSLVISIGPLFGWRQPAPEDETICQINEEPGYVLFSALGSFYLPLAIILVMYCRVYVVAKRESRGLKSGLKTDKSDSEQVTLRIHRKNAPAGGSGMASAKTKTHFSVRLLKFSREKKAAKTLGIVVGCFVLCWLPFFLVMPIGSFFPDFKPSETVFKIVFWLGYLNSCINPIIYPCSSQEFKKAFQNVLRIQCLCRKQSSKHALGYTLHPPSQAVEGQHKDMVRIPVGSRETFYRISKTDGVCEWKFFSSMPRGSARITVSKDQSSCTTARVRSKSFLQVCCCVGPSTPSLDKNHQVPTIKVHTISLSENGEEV

[7] = Drug uptake in HEK293A cells at 15 nM measured 5 mins post wash out by DiD dye-based confocal microscopic analysis; type: ADME, cell-based; conditions: human, hek293-a, 0.015 µM; procedure, shortened: as §4
[8] = biological target: T4, Alpha-1D adrenergic receptor (Homo sapiens, UniProt P25100); assay: Displacement of [3H]-Prazosin from human alpha-1D adrenergic receptor transfected in CHO cell membranes after 2 hrs by microplate scintillation counting analysis; procedure, shortened: as §2
T4 sequence (P25100 whole entry): T2 sequence (whole entry)

[9] = biological target: T5, Alpha-1A adrenergic receptor (Homo sapiens) (UniProt P35348); assay: Binding affinity to alpha-1A adrenergic receptor (unknown origin) transfected in HEK293A cells at 15 nM measured 5 mins post wash out by DiD dye-based confocal microscopic analysis; type: cell-based; conditions: HEK293-A; procedure, shortened: as §4
T5 sequence (whole entry): T3 sequence (P35348 whole entry)

[10] = biological target: T5, Alpha-1A adrenergic receptor (Homo sapiens); assay: Binding affinity to alpha-1A adrenergic receptor (unknown origin) transfected in HEK293A cells at 15 nM measured 5 mins post wash out by DiD dye-based confocal microscopic analysis in presence of alpha1 adrenergic receptor antagonist tamsulosin; type: cell-based; conditions: HEK293-A; procedure, shortened: as §3
[11] = Drug uptake in HEK293A cells at 20 nM after 5 mins by DiD dye-based confocal microscopic analysis; type: ADME, cell-based; conditions: human, hek293-a, 0.02 µM
Procedure, shortened: (§5)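 α1A-AR- or α1D-AR-transfected HEK293A cells, or untransfected HEK293A cells as the receptor-free control, were incubated with the probe plus DiD (red, colocalization) for 5 min at 37 °C. Probe signal was compared with the DiD-stained surface for subcellular localization by fluorescence microscopy.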

[12] = biological target: T5, Alpha-1A adrenergic receptor (Homo sapiens); assay: Binding affinity to alpha-1A adrenergic receptor (unknown origin) transfected in HEK293A cells at 20 nM after 5 mins by DiD dye-based confocal microscopic analysis in presence of alpha1 adrenergic receptor antagonist tamsulosin; type: cell-based; conditions: HEK293-A
Procedure, shortened: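 Transfected HEK293A cells expressing α1A-AR or α1D-AR were incubated with the probe, DiD and tamsulosin as competing α1-AR antagonist for 5 min at 37 °C. Fluorescence labelling was imaged by confocal microscopy.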

[13] = biological target: T5, Alpha-1A adrenergic receptor (Homo sapiens); assay: Binding affinity to alpha-1A adrenergic receptor (unknown origin) transfected in HEK293A cells at 20 nM after 5 mins by DiD dye-based confocal microscopic analysis; type: cell-based; conditions: HEK293-A; procedure, shortened: as §5

| IC50 [3] [nM] | Activity [4] | Activity [5] | IC50 [6] [nM] | Ki [6] [nM] | Drug uptake [7] | IC50 [8] [nM] | Activity [9] | Activity [10] | Ki [3] [nM] | Drug uptake [11] | Activity [12] | Activity [13] | Ki [8] [nM] | Structure (SMILES) | IC50 [1] [nM] | IC50 [2] [nM] |
| --- | --- | --- | --- | --- | --- | --- | --- | --- | --- | --- | --- | --- | --- | --- | --- | --- |
| – | – | – | – | – | – | – | – | – | – | – | – | – | – | COc1cc2nc(N3CCN(C(=O)C4COc5ccccc5O4)CC3)nc(N)c2cc1OC (centres undefined) [DOXAZOSIN] | 22000 | 19000 |
| < 5 | inactive | Active | 2.5 | 1.3 | Active | < 5 | Active | inactive | – | – | – | – | – | COc1cc2nc(N3CCN(C(=O)c4cn(-c5cc6ccc(O)cc6oc5=O)nn4)CC3)nc(N)c2cc1OC | 85000 | > 100000 |
| 52.4 | – | – | 52.4 | 29.9 | – | 45.2 | – | – | 29.9 | Active | inactive | Active | 27.5 | CCN(CC)c1ccc2cc(-n3cc(CN4CCN(c5nc(N)c6cc(OC)c(OC)cc6n5)CC4)nn3)c(=O)oc2c1 | 17000 | 26000 |
